Active and inactive are the calls of the source.
Legend:
Format in all cases: functional, cell-based
HeLa = assay: Cytotoxicity against human HeLa cells after 72 hrs
Outline: (§1)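 Cells were exposed for 72 h of cultivation; L-929 mouse fibroblasts and HeLa human cells grown adherent, K-562 human leukemia cells grown nonadherent. Result given as IC50 in µg/mL.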

L929 = assay: Cytotoxicity against mouse L929 cells after 72 hrs; outline: as §1
K562 = assay: Cytotoxicity against human K562 cells after 72 hrs; outline: as §1

Measured: Activity

C=CC(C)(C)c1[nH]c2ccccc2c1C[C@@H]1NC(=O)[C@H](Cc2c[nH]c3ccccc23)NC1=O
inactive: all assays above

O=C1N[C@@H](Cc2c[nH]c3ccccc23)C(=O)N[C@H]1Cc1c[nH]c2ccccc12
inactive: all assays above

C=CC(C)(C)c1[nH]c2ccccc2c1C[C@@H]1NC(=O)[C@H](Cc2c(C(C)(C)C=C)[nH]c3ccccc23)NC1=O
inactive: all assays above

Reference: ChEMBL document CHEMBL1142616, “New diketopiperazine alkaloids from Penicillium fellutanum” (J Nat Prod, 2000)
